Results on 12 compounds are retold here after ChEMBL document CHEMBL1138144 (J Med Chem, 2006).

The target in assay [1] is T1, Sodium-dependent dopamine transporter (Homo sapiens, UniProt Q01959). In words: Displacement of [125I]RTI-55 from human DAT expressed in HEK293 cells. The format is cell-based. Summed up: (§1)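 Membranes from HEK293 cells expressing hDAT or hSERT, grown to 80% confluence, lysed in 2 mM HEPES/1 mM EDTA, spun and resuspended in 0.32 M sucrose. About 10–15 µg protein preincubated 10 min with compound in Krebs-HEPES pH 7.4 (0.1% DMSO final). Filtered on GF/C. Non-specific binding: 5 µM mazindol (DAT) or 5 µM imipramine (SERT). Duplicates, 2–3 experiments, IC50 converted to Ki by Cheng-Prusoff.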

Assay [2] has as its target T1, Sodium-dependent dopamine transporter. As to the kind of experiment: Inhibition of [3H] dopamine uptake into human DAT expressed in HEK293 cells. In kind it is functional, cell-based. The gist of the method: (§2)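 Confluent HEK293 cells expressing hDAT or hSERT, scraped into Krebs-HEPES. Preincubated 10 min at 25°C with compound (0.1% DMSO final). Uptake started with [3H]dopamine or [3H]serotonin (20 nM final) and stopped after 10 min by filtration on PEI-soaked GF/C filters. Non-specific uptake: 5 µM mazindol (DAT) or 5 µM imipramine (SERT). IC50 from triplicate 6-concentration curves, 2–3 independent determinations.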

Assay [3] concerns the target T2, Sodium-dependent serotonin transporter (Homo sapiens, UniProt P31645). In words: Displacement of [125I]RTI-55 from human SERT expressed in HEK293 cells. In kind it is cell-based. Summed up:
as §1

Assay [4] has as its target T2, Sodium-dependent serotonin transporter. As to the kind of experiment: Inhibition of [3H] serotonin uptake into human SERT expressed in HEK293 cells. The format is functional, cell-based. The gist of the method:
as §2

Assay [5] deals with T3, Sodium-dependent noradrenaline transporter (Homo sapiens, UniProt P23975). As to the kind of experiment: Displacement of [125I]RTI-55 from human NET expressed in HEK293 cells. In kind it is cell-based.
For assay [6], the target named is T3, Sodium-dependent noradrenaline transporter. In words: Inhibition of [3H] norepinephrine uptake into human NET expressed in HEK293 cells. The format is functional, cell-based.
Assay [7] addresses T4, 5-hydroxytryptamine receptor 1A (Homo sapiens, UniProt P08908).
T4 sequence (P08908 whole entry): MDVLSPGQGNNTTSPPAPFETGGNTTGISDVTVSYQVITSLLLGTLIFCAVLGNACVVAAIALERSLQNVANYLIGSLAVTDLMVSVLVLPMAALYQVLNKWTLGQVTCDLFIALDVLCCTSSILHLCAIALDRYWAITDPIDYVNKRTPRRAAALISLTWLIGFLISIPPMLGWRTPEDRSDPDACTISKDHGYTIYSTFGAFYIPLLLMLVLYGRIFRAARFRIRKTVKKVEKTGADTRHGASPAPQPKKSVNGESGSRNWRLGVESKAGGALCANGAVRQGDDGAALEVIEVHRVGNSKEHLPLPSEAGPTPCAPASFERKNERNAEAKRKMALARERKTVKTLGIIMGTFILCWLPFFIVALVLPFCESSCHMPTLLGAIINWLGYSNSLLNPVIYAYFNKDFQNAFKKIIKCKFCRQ
As to the kind of experiment: Inhibitory activity against 5HT1A.

The target of assay [8] is 5-hydroxytryptamine receptor 1B (Homo sapiens, UniProt P28222). As to the kind of experiment: Inhibitory activity against 5HT1B.
Assay [9] deals with T5, 5-hydroxytryptamine receptor 2C (Homo sapiens, UniProt P28335).
T5 sequence (P28335 whole entry): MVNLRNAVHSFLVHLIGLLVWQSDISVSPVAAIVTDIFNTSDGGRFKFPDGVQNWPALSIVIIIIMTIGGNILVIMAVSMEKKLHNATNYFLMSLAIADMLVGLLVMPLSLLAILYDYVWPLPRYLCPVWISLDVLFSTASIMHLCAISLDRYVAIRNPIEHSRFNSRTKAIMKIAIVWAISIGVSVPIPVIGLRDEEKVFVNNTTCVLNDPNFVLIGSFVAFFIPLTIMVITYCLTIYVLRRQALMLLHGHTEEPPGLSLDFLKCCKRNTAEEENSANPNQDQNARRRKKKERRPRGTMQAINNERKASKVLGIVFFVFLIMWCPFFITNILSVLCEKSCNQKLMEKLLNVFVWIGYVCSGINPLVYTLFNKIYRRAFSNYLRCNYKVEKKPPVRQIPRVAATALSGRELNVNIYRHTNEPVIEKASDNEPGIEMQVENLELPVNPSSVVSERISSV
In words: Inhibitory activity against 5HT1C.

A further assay deals with D(1A) dopamine receptor (Homo sapiens, UniProt P21728). In words: Inhibitory activity against dopamine D1.
In the next assay the target is D(2) dopamine receptor (Homo sapiens, UniProt P14416). In words: Inhibitory activity against dopamine D2.
The target of the next assay is D(3) dopamine receptor (Homo sapiens, UniProt P35462). As to the kind of experiment: Inhibitory activity against dopamine D3.
Sequence of D(3) dopamine receptor (P35462 whole entry): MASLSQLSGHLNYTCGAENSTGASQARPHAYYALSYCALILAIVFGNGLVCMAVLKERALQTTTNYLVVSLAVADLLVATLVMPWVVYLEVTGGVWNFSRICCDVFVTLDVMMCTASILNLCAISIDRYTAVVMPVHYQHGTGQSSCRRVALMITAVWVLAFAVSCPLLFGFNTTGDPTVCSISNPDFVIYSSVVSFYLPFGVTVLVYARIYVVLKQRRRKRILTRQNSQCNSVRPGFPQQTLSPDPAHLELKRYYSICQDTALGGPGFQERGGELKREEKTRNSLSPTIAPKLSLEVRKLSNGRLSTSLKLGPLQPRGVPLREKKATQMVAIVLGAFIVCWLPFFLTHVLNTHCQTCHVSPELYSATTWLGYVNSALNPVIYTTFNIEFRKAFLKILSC

Sequence of D(1A) dopamine receptor (P21728 whole entry): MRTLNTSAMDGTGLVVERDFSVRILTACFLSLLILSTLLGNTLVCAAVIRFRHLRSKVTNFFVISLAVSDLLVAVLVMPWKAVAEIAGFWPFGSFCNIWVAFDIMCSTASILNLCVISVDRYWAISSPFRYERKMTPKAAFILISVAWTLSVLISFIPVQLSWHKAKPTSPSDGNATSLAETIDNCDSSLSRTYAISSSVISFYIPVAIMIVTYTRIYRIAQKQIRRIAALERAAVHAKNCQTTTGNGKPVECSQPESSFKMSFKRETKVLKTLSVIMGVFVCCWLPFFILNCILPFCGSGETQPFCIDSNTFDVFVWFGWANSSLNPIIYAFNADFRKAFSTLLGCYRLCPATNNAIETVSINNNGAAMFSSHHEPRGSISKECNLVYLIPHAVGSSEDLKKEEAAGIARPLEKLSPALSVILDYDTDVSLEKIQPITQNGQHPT
Sequence of 5-hydroxytryptamine receptor 1B (P28222 whole entry): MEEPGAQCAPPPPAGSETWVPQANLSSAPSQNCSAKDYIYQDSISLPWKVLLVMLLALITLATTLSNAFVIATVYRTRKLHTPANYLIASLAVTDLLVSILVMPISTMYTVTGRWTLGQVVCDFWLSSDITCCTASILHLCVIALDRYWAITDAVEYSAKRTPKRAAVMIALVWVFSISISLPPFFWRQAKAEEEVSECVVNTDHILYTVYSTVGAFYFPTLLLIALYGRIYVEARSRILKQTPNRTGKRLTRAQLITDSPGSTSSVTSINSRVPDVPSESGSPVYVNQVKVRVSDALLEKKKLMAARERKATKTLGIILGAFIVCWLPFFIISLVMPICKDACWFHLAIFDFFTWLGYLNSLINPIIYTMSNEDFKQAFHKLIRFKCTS
Sequence of D(2) dopamine receptor (P14416 whole entry): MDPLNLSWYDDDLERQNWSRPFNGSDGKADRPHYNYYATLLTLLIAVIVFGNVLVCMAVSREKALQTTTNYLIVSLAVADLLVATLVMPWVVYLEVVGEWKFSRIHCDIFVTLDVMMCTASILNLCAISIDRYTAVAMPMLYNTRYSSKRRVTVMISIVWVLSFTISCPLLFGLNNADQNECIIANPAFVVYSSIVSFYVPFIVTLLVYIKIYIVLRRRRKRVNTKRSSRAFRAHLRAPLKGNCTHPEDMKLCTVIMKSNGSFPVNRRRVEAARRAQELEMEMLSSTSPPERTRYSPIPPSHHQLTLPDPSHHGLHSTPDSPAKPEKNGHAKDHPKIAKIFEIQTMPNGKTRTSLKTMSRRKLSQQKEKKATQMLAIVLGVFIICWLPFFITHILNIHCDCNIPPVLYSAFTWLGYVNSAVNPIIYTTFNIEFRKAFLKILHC
T1 sequence (Q01959 whole entry): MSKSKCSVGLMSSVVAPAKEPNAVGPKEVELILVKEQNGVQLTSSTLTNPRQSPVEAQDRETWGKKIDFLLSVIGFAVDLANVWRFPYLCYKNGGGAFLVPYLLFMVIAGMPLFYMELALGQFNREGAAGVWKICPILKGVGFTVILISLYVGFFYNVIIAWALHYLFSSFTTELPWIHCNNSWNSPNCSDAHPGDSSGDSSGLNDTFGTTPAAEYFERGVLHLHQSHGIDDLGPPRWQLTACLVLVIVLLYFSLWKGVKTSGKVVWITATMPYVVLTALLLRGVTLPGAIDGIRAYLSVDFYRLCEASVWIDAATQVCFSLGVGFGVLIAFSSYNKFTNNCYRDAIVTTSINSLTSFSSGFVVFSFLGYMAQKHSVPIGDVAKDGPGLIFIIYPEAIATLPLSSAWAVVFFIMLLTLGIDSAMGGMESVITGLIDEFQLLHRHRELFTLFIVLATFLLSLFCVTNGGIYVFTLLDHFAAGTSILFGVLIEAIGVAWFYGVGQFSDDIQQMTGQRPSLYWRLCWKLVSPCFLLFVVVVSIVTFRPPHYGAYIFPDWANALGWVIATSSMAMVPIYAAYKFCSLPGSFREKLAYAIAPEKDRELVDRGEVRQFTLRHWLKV
T2 sequence (P31645 whole entry): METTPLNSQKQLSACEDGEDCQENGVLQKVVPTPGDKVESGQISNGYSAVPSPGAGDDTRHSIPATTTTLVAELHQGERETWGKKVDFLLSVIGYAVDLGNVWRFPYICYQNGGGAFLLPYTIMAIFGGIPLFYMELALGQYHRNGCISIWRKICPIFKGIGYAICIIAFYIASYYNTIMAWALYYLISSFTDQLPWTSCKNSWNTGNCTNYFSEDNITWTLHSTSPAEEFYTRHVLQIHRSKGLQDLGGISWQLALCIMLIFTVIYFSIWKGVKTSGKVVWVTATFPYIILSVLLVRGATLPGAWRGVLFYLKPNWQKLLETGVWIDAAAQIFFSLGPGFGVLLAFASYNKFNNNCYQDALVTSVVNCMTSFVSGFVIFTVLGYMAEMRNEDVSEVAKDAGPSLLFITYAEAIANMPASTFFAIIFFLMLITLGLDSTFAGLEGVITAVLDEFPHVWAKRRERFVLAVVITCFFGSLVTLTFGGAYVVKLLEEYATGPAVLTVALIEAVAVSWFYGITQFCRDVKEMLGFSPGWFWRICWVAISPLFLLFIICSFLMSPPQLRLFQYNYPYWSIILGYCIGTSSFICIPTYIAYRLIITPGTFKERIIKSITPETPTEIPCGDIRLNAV
T3 sequence (P23975 whole entry): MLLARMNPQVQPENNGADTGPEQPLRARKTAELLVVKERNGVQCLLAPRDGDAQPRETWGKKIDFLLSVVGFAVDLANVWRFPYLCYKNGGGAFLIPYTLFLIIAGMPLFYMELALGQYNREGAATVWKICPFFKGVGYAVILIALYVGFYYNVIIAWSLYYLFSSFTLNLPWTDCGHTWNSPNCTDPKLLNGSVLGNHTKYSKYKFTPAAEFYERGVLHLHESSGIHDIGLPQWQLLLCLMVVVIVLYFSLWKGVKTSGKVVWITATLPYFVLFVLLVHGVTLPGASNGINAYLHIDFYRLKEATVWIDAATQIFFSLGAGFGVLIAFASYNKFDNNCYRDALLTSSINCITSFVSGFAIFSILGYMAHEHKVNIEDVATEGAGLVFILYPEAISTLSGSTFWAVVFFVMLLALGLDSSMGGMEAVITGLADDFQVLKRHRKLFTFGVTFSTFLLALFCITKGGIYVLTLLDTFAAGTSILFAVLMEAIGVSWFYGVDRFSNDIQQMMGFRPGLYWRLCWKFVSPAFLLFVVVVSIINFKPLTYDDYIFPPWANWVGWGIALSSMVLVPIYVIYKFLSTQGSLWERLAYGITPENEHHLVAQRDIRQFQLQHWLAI

The Ki is the equilibrium dissociation constant of an inhibitor or competing ligand from its target. A high value points to weaker binding. In general, IC50 refers to the concentration that inhibits the measured activity by half. `CCCC(C(=O)c1ccc2ccccc2c1)N1CCCC1` (stereo not given): the Ki in [1] was 0.0201 µM; in assay [3], 0.0331 µM; in assay [5], 0.136 µM. Further, the IC50 was 0.04 µM in [2]; 0.046 µM in assay [4]; 0.0117 µM in [6]; greater than 10 µM in assay [7]; greater than 10 µM in assay [8]; greater than 10 µM in assay [9]. For the same compound, the half-maximal inhibitory concentration (IC50) against D(1A) dopamine receptor, against D(2) dopamine receptor and on D(3) dopamine receptor was greater than 10 µM each time.
Regarding `CCC(CC(=O)c1ccc(C)cc1)N1CCCC1` (stereo not given), the Ki in assay [1], in assay [3] and in assay [5] was greater than 10 µM each time. Moreover, the half-inhibitory concentration (IC50) (in [7]; in [8]; in assay [9]; against D(1A) dopamine receptor; against D(2) dopamine receptor; against D(3) dopamine receptor) was greater than 10 µM each time.
With `CCCC(C(=O)c1cccc(C)c1)N1CCCC1` (stereo not given), the figures for the inhibitory constant (Ki) in assay [1], in assay [3] and in [5] were 0.051 µM, 5.9 µM and 0.216 µM, respectively. The IC50 in assay [2] is 0.0629 µM; in [6], 0.0094 µM; in [7], greater than 10 µM; in [8], greater than 10 µM; in assay [9], greater than 10 µM; against D(1A) dopamine receptor, greater than 10 µM. Besides, the IC50 against D(2) dopamine receptor and against D(3) dopamine receptor was greater than 10 µM each time.
As for `CCC[C@@H](C(=O)c1ccc(C)cc1)N1CCCC1`, the Ki stood at 0.0181 µM in assay [1], 2.22 µM in [3] and 0.109 µM in [5]. Also, the 50% inhibitory concentration (IC50) in assay [2] is 0.0163 µM; in [4], 1.07 µM; in assay [6], 0.0113 µM; in assay [7] it was greater than 10 µM; in assay [8], greater than 10 µM; in assay [9], greater than 10 µM. In addition, the IC50 against D(1A) dopamine receptor, on D(2) dopamine receptor and against D(3) dopamine receptor was greater than 10 µM throughout.
For the compound `CCCC(C(=O)c1ccc(O)cc1)N1CCCC1` (stereo not given), the inhibition constant Ki is 0.125 µM in assay [1], greater than 10 µM in assay [3] and 1.29 µM in assay [5]. For the same compound, the IC50 in assay [2] is 0.0497 µM; in assay [6], 0.0867 µM; in [7], greater than 10 µM; in assay [8], greater than 10 µM; in assay [9] it was greater than 10 µM; against D(1A) dopamine receptor, greater than 10 µM. The IC50 against D(2) dopamine receptor and against D(3) dopamine receptor was greater than 10 µM each time.
On to `CCC(CC(=O)c1ccc(Cl)c(Cl)c1)N1CCCC1` (stereo not given), for which the inhibition constant Ki is 8.44 µM in assay [1], 3.9 µM in [3] and greater than 10 µM in [5]. Also, the half-inhibitory concentration (IC50) was greater than 10 µM in [2]; 1.78 µM in assay [4]; greater than 10 µM in assay [7]; greater than 10 µM in assay [8]; greater than 10 µM in [9]; greater than 10 µM against D(1A) dopamine receptor. The IC50 at D(2) dopamine receptor and against D(3) dopamine receptor was greater than 10 µM in each case.
For `CCCC(C(=O)c1ccc(OC)cc1)N1CCCC1` (stereo not given), the inhibitory constant (Ki) stood at 0.329 µM in assay [1], 4.08 µM in assay [3] and 2.6 µM in assay [5]. The half-inhibitory concentration (IC50) in [2] was 0.283 µM; in assay [4] it was 2.43 µM; in assay [6] it was 0.235 µM; in assay [7], greater than 10 µM; in [8], greater than 10 µM; in assay [9] it was greater than 10 µM. Moreover, the half-inhibitory concentration (IC50) on D(1A) dopamine receptor, against D(2) dopamine receptor and against D(3) dopamine receptor was greater than 10 µM each time.
Take `CCCC(C(=O)c1ccc(C(F)(F)F)cc1)N1CCCC1` (stereo not given): the Ki in assay [1] was greater than 10 µM; in [3] it was 0.959 µM; in assay [5], greater than 10 µM. Moreover, the IC50 was 1.03 µM in assay [4]; greater than 10 µM in assay [7]; greater than 10 µM in assay [8]; greater than 10 µM in [9]; greater than 10 µM on D(1A) dopamine receptor; greater than 10 µM on D(2) dopamine receptor. For the same compound, the IC50 on D(3) dopamine receptor is greater than 10 µM.
Turning to `CCCC(C(=O)c1ccc(Br)cc1)N1CCCC1` (stereo not given), the Ki in assay [1] stood at 0.051 µM; in assay [3], 0.83 µM; in [5] it was 0.386 µM. For the same compound, the IC50 was 0.0395 µM in assay [2]; 1.05 µM in [4]; 0.083 µM in [6]; greater than 10 µM in [7]; greater than 10 µM in [8]; greater than 10 µM in [9]. The half-inhibitory concentration (IC50) against D(1A) dopamine receptor, against D(2) dopamine receptor and against D(3) dopamine receptor was greater than 10 µM in each case.
As for `CCCC(C(=O)c1ccc(-c2cccs2)cc1)N1CCCC1` (stereo not given), the results for the Ki in assay [1], in [3] and in [5] were 0.46 µM, 3.32 µM and 0.37 µM, respectively. For the same compound, the 50% inhibitory concentration (IC50) in [2] was 0.539 µM; in assay [4], 1.96 µM; in [6] it was 0.263 µM; in assay [7], greater than 10 µM; in [8], greater than 10 µM; in assay [9] it was greater than 10 µM. Further, the IC50 against D(1A) dopamine receptor, on D(2) dopamine receptor and at D(3) dopamine receptor was greater than 10 µM in each case.
For the compound `CCCC(C(=O)c1ccccc1C)N1CCCC1` (stereo not given), the Ki is 0.0597 µM in assay [1], 3.72 µM in assay [3] and 0.425 µM in assay [5]. The IC50 is 0.063 µM in assay [2]; 2.02 µM in [4]; 0.0197 µM in assay [6]; greater than 10 µM in assay [7]; greater than 10 µM in assay [8]; greater than 10 µM in assay [9]. Moreover, the IC50 at D(1A) dopamine receptor, against D(2) dopamine receptor and at D(3) dopamine receptor was greater than 10 µM throughout.
Take `CCCC(C(=O)c1ccc(NC(C)=O)cc1)N1CCCC1` (stereo not given): the inhibition constant Ki was 0.0302 µM in assay [1], greater than 10 µM in assay [3] and 4 µM in assay [5]. Moreover, the half-inhibitory concentration (IC50) in [2] is 0.0679 µM; in assay [6], 0.317 µM; in assay [7], greater than 10 µM; in assay [8] it was greater than 10 µM; in [9] it was greater than 10 µM; on D(1A) dopamine receptor, greater than 10 µM. The IC50 against D(2) dopamine receptor and against D(3) dopamine receptor was greater than 10 µM each time.
